Three molecules from ChEMBL document CHEMBL4699669, “Discovery of a Potent Adenine-Benzyltriazolo-Pleuromutilin Conjugate with Pronounced Antibacterial Activity against MRSA” (J Med Chem, 2020) can be followed below.

Series [1] concerns Staphylococcus aureus. The series is described as follows: Antibacterial activity against methicilin-resistant Staphylococcus aureus USA300 FPR3757 incubated for 20 to 24 hrs by microbroth dilution assay. Particulars: time hrs 20-24. Format: functional. The procedure, abridged:
(§1)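 Broth microdilution per EUCAST in Mueller-Hinton broth. Inoculum 5.0·10^5 CFU/mL, prepared from overnight single-colony cultures at OD600 0.1 then diluted 100x. Final compound concentrations 0.015–16 µg/mL. Incubation at 37 °C for 20–24 h, protected from light. MIC is the lowest concentration with no visible growth. Each replicate uses three cultures; n = 2–3.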
For orientation: In broth dilution the organism is exposed to a series of concentrations in liquid medium.

The subject of series [2] is Staphylococcus aureus. The series is described as follows: Antibacterial activity against methicilin-resistant Staphylococcus aureus USA300 FPR3757 incubated for 20 hrs by microbroth dilution assay. Type of series: functional. The procedure, abridged: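 MBC determined from a completed MIC replicate (MRSA USA300 FPR3757, Mueller-Hinton, 5.0·10^5 CFU/mL). […] MBC is the lowest concentration giving a 99.9% reduction of the starting inoculum; n = 3.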

For series [3], the system named is Staphylococcus aureus. Description: Antibacterial activity against methicilin-resistant Staphylococcus aureus 52518 incubated for 20 to 24 hrs by microbroth dilution assay. The conditions noted are these: time hrs 20-24. Format: functional. In outline:
as §1

The next series relates to HEK293. Description: Cytotoxicity against HEK293 cells expressing OAT3 assessed as cell viability at 108 ug/ml incubated for 3 hrs by Cell-titer Glo assay. Format: ADME, cell-based. Particulars: human, hek293, 3 h, dose 108 µg/ml. In outline:
(§2)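 Cells rinsed of growth medium, then exposed 3 h at 37 °C, 220 rpm, light-protected, to compound in HBSS with 10 mM HEPES, pH 7.4 (final DMSO <1% at top concentrations). Plates equilibrated 10 min at rt, CellTiter-Glo 2.0 added, mixed 2 min, signal stabilized 10 min. Luminescence (ATP) normalized to HBSS-only control cells. Mean ± SD of 3 wells, one passage.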

Series [4] can be described thus: Cytotoxicity against MDCK1 assessed as cell viability at 108 ug/ml incubated for 3 hrs by Cell-titer Glo assay. The conditions noted are these: dog, mdck1, 3 h, dose 108 µg/ml. Also noted: species or system Canis lupus familiaris. In outline:
as §2

Series [5] deals with Caco-2. Description: Cytotoxicity against undifferentiated human Caco2 cells assessed as ATP level at 108 ug/ml incubated for 3 hrs by Cell-titer Glo assay. Format: cell-based. The conditions noted are these: caco-2, 3 h, dose 108 µg/ml. The procedure, abridged:
as §2

Series [6] has as its system Caco-2. Description: Cytotoxicity against human Caco2 cells assessed as cell viability at 108 ug/ml incubated for 3 hrs by MTT assay. Type of series: cell-based. The conditions noted are these: caco-2, 3 h, dose 108 µg/ml. In outline:
(§3)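 Undifferentiated Caco-2 cells, medium aspirated, treated 3 h at 37 °C, 220 rpm with compound in HEPES-buffered HBSS (HBSS alone as negative control, SDS as positive control). MTT then added (final 0.5 mg mL⁻¹) for 2 h more. Formazan dissolved overnight at 4 °C in 10 mM HCl/50% isobutanol/10% SDS. Mean ± SD of 3 wells, one passage.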
Background: Tetrazolium assays rely on reduction of a dye to a coloured formazan, in cell work by metabolically active cells.

Series [7] deals with Staphylococcus epidermidis. The series is described as follows: Antibacterial activity against methicilin-resistant Staphylococcus epidermis 933010 incubated for 20 to 24 hrs by microbroth dilution assay. Particulars: time hrs 20-24. Type of series: functional. In outline: as §1
The test system of series [8] is Staphylococcus aureus. The series is described as follows: Antibacterial activity against methicilin-resistant Staphylococcus aureus 55508 incubated for 20 to 24 hrs by microbroth dilution assay. The conditions noted are these: time hrs 20-24. Type of series: functional. In outline: as §1
The subject of a further series is PC-3. The series is described as follows: Cytotoxicity against human PC3 cells assessed as cell viability at 108 ug/ml incubated for 3 hrs by Cell-titer Glo assay. Format: cell-based. Particulars: pc-3, 3 h, dose 108 µg/ml. The procedure, abridged: as §2
In series [9] the test system is Caco-2. Description: Cytotoxicity against differentiated human Caco2 cells assessed as increase in ATP level at 108 ug/ml incubated for 3 hrs by Cell-titer Glo assay. Format: cell-based. The conditions noted are these: caco-2, 3 h, dose 108 µg/ml. In outline: as §2
The test system of series [10] is Staphylococcus aureus. The series is described as follows: Antibacterial activity against methicilin-resistant Staphylococcus aureus 4828 incubated for 20 to 24 hrs by microbroth dilution assay. Type of series: functional. The conditions noted are these: time hrs 20-24. The procedure, abridged:
as §1

The subject of series [11] is Caco-2. Description: Cytotoxicity against differentiated human Caco2 cells assessed as ATP level at 33 ug/ml incubated for 3 hrs by Cell-titer Glo assay. Type of series: cell-based. The conditions noted are these: caco-2, 3 h, dose 33 µg/ml. The procedure, abridged:
as §2

For series [12], the system named is Caco-2. Description: Cytotoxicity against human Caco2 cells assessed as cell viability at 33 ug/ml incubated for 3 hrs by MTT assay. Type of series: cell-based. Particulars: caco-2, 3 h, dose 33 µg/ml. The procedure, abridged: as §3
Series [13] deals with Caco-2. The series is described as follows: Cytotoxicity against differentiated human Caco2 cells assessed as increase in ATP level at 33 ug/ml incubated for 3 hrs by Cell-titer Glo assay. Type of series: cell-based. Particulars: caco-2, 3 h, dose 33 µg/ml. In outline:
as §2

In series [14] the test system is Caco-2. The series is described as follows: Cytotoxicity against undifferentiated human Caco2 cells assessed as ATP level at 100 ug/ml incubated for 3 hrs by Cell-titer Glo assay. Format: cell-based. The conditions noted are these: caco-2, 3 h, dose 100 µg/ml. The procedure, abridged: as §2
Series [15] deals with Caco-2. Description: Cytotoxicity against differentiated human Caco2 cells assessed as increase in ATP level at 100 ug/ml incubated for 3 hrs by Cell-titer Glo assay. Type of series: cell-based. Particulars: caco-2, 3 h, dose 100 µg/ml. The procedure, abridged: as §2
Series [16] relates to Caco-2. The series is described as follows: Cytotoxicity against human Caco2 cells assessed as cell viability at 100 ug/ml incubated for 3 hrs by MTT assay. Format: cell-based. Particulars: caco-2, 3 h, dose 100 µg/ml. The procedure, abridged:
as §3

Series [17] is described as follows: Cytotoxicity against human PC3 cells assessed as decrease in ATP level at 100 ug/ml incubated for 3 hrs by Cell-titer Glo assay relative to control. Format: cell-based, PC-3. Particulars: at 100 µg/mL, read-out: INH. In outline:
as §2

In brackets after ≈: the same amount, converted by molar mass.

As for `C=C[C@]1(C)C[C@@H](OC(=O)Cn2cc(-c3ccc(Cn4cnc5c(N)ncnc54)cc3)nn2)[C@]2(C)[C@H](C)CC[C@]3(CCC(=O)[C@H]32)[C@@H](C)[C@@H]1O`, the minimum inhibitory concentration (MIC) – broadly, the least concentration at which growth counts as inhibited – against Staphylococcus aureus [1] was found to be 0.03 µg/mL (≈ 0.046 µM); in the series with Staphylococcus aureus [3] it was 0.03 µg/mL (≈ 0.046 µM); in series [7], 0.25 µg/mL (≈ 0.383 µM); against Staphylococcus aureus [8], 0.06 µg/mL (≈ 0.0919 µM); in the series with Staphylococcus aureus [10], 0.06 µg/mL (≈ 0.0919 µM). Also, the MBC – broadly, the lowest tested concentration that kills the bacteria rather than only halting them – with Staphylococcus aureus [2] is 0.12 µg/mL (≈ 0.184 µM). The Activity result in the series on HEK293 was “Non-Toxic”; in series [4] it was “Non-Toxic”; in the series on Caco-2 [5] it was “Non-Toxic”; with Caco-2 [6], “Non-Toxic”; in the series on PC-3, “Non-Toxic”; in the series on Caco-2 [9], “Toxic”.

Take `C=C[C@]1(C)C[C@@H](OC(=O)CS[C@@H]2C[C@H]3CC[C@@H](C2)N3C)[C@]2(C)[C@H](C)CC[C@]3(CCC(=O)[C@H]32)[C@@H](C)[C@@H]1O` [RETAPAMULIN]: the MIC in the series with Staphylococcus aureus [1] stood at 0.25 µg/mL (≈ 0.483 µM); with Staphylococcus aureus [3] it was 0.12 µg/mL (≈ 0.232 µM); in [7] it was 0.5 µg/mL (≈ 0.966 µM); in the series with Staphylococcus aureus [8], 0.25 µg/mL (≈ 0.483 µM); against Staphylococcus aureus [10], 0.25 µg/mL (≈ 0.483 µM). The Activity result is “Non-Toxic” in the series with Caco-2 [11], “Non-Toxic” with Caco-2 [12] and “Toxic” in the series on Caco-2 [13]. In the series with Staphylococcus aureus [2], the MBC is over 2 µg/mL.

As for `C=C[C@]1(C)C[C@@H](OC(=O)CSC(C)(C)CNC(=O)[C@H](N)C(C)C)[C@]2(C)[C@H](C)CC[C@]3(CCC(=O)[C@H]32)[C@@H](C)[C@@H]1O` [VALNEMULIN], the MIC is 0.06 µg/mL (≈ 0.106 µM) in the series with Staphylococcus aureus [1]; 0.06 µg/mL (≈ 0.106 µM) in the series on Staphylococcus aureus [3]; 0.25 µg/mL (≈ 0.443 µM) in series [7]; 0.12 µg/mL (≈ 0.212 µM) in the series with Staphylococcus aureus [8]; 0.06 µg/mL (≈ 0.106 µM) with Staphylococcus aureus [10]. For the same molecule, the MBC against Staphylococcus aureus [2] is 0.12 µg/mL (≈ 0.212 µM). For the same molecule, the figures for the Activity result in the series on Caco-2 [14], with Caco-2 [15] and in the series on Caco-2 [16] were “Non-Toxic”, “Toxic” and “Non-Toxic”, respectively. Besides, in [17], the cytotoxicity at 3 h, 100 ug/ml came out at 22%.
